Experimental data reported in PMC5888399 (The FASEB Journal, 2017).
Where two headings read alike, the source gives them in different places. Marks after values point to notes of the source that are not given here.

Tests used:
[1] = test system: FDB muscle fibers of mdx mice; assay: Fura-2 microfluorescence, resting cytosolic Ca2+ in isolated FDB myofibers; format: in vivo, mouse; conditions: 4 wk
Method in brief: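 FDB muscles were dissected after 4 wk of drinking-water dosing. Myofibers were isolated enzymatically in Ringer's with 0.8–1 mg/ml collagenase type XI-S for 45 min at 37°C, under constant agitation and O2 flux. Resting cytosolic Ca2+ was then measured by fura-2 microfluorescence (UNIBA).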

[2] = test system: DIA and GC muscles of mdx mice; assay: Histologic evaluation; format: in vivo, mouse; conditions: for Change in % damaged, total damaged gastrocnemius (%) / CNFs in DIA / Change in % damaged, total damaged DIA (%): 12 wk; for Change in % damaged, total damaged gastrocnemius (%) / Change in % damaged, total damaged DIA (%): vs mdx vehicle; for CNFs in DIA: vehicle 72.3 ± 1.6
Method in brief: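 Diaphragm and left gastrocnemius were frozen in isopentane cooled in N2 (AGA) or paraffin-fixed (UNIBA). Sections of 6–10 μm were H&E-stained. Scored items: inflammation, degeneration, regeneration, centronucleated and normal fibers, and total damaged area. Five random images were taken per section, with blinded analysis on at least 6 animals per group.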

[3] = test system: RyR1, FKB1α, UTRN, MIOG, FSTN, BNIP3, TGF-β, CYBB; assay: Real-time PCR gene expression in GC muscle; format: in vivo, mouse
Method in brief: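 Total RNA was extracted from gastrocnemius (UNIBA) and reverse-transcribed at 25°C for 10 min, 42°C for 50 min and 70°C for 15 min. TaqMan real-time PCR used 8 ng cDNA per reaction, singleplex, in triplicate. Targets were RyR1, FKBP1α, utrophin, myogenin, follistatin, BNIP3, TGF-β and CYBB, normalized to GAPDH.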

[4] = test system: Ca2+-dependent calpains; assay: Calpain activity in DIA muscle lysates; format: in vivo, mouse; conditions: treated groups, 4 wk, not significant
[5] = test system: mdx EDL muscle fibers; format: in vivo, mouse; conditions: 4 wk
[6] = Body weight, organ and muscle mass; format: in vivo, mouse
Method in brief: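 mdx and WT mice given test compound in spring water (vehicle) ad libitum, targeting 10 or 50 mg/kg per day. Dose was calculated from weekly water volume per cage divided by animals and normalized to mean body weight. Body weight was tracked over 4 or 12 wk of treatment. Data are means ± sem. WT vs mdx vehicle was compared by unpaired t test; doses vs mdx vehicle by 1-way ANOVA with Dunnett's test.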

[7] = test system: exercised mdx mice; assay: Hindlimb grip strength; format: in vivo, mouse; conditions: 12 wk, AGA
Method in brief: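 In the 12-wk phase 2 study at AGA, treadmill-exercised mice had hindlimb grip force measured weekly with a grip strength meter, at least 48 h after the last treadmill session. Dosing was via drinking water at 10 or 50 mg/kg per day, with spring water as vehicle.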

[8] = test system: PKA-phosphorylated RyR channels in SR vesicles from either cardiac or skeletal muscles; assay: Calstabin rebinding to RyR channels in SR vesicles; format: binding; conditions: data not shown
[9] = S48168 plasma and GC muscle levels; format: in vivo, mouse; conditions: for Skeletal muscle (GC) concentration (mean) / Plasma concentration (mean): AGA; for Plasma concentration (mean): 20–30 min after drinking water withdrawn; for concentration at 2 h: mdx, mouse, oral, UNIBA
Method in brief: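 Drug levels in plasma and gastrocnemius were measured by LC-MS/MS (ESI+, PFP column) after protein precipitation on phospholipid-removal plates, with a stable-isotope-labelled internal standard. In phase 2, blood was collected 20–30 min (AGA) or 2 h (UNIBA) after drinking water was withdrawn, following 12 wk of dosing at 10 or 50 mg/kg per day.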

[10] = Oral bioavailability; format: in vivo; conditions: data not shown
[11] = test system: DIA muscle of mdx mice; format: in vivo, mouse
[12] = test system: EDL muscle of mdx mice; format: in vivo, mouse; conditions: for % change EDL twitch force: vs mdx vehicle
[13] = test system: creatine kinase (CK); assay: CK serum levels; format: in vivo, mouse
Method in brief: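 Serum was taken from blood drawn by cardiac puncture. CK was measured spectrophotometrically with a diagnostic kit. Mice received drinking-water dosing of 10 or 50 mg/kg per day, with spring water as vehicle.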

[14] = test system: exercised mdx mice; assay: Forelimb grip strength; format: in vivo, mouse; conditions: for Percentage change in normalized forelimb grip strength: vs mdx vehicle
Method in brief: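 Mice were treadmill-exercised to unmask the phenotype. Forelimb grip force was measured weekly with a grip strength meter, at least 48 h after the last treadmill session: at UNIBA in phase 1 (4 wk), and at UNIBA and AGA in phase 2 (12 wk). Values were normalized to body weight. Outputs were percentage change vs WT or mdx vehicle and recovery score relative to the WT–mdx difference.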

[15] = test system: young mdx mice; conditions: short term (2 wk) treatment; cited from earlier work
[16] = 50 mg/kg per day, 4 wk, not significant

## COc1ccc2c(c1)CN(Cc1ccc(C(=O)O)cc1)CCS2 [S48168/ARM210]
[1]; 10 mg/kg per day
  Level of cytosolic Ca2+ vs mdx vehicle: no difference
[1]; 50 mg/kg per day
  Reduction in cytosolic Ca2+ vs mdx vehicle myofibers: 25%
[2]; 10 mg/kg per day, AGA
  Change in % damaged, total damaged gastrocnemius (%): 1%
[2]; 10 mg/kg, UNIBA
  CNFs in DIA: 62.4 ± 2.9%
[2]; 50 mg/kg per day, 4 wk
  Percentage of regenerating area in GC: significant increases
[2]; [16]
  Percentage of regeneration in DIA: increase in the percentage of regeneration
  Percentage of total damage in DIA: reduction in the percentage of total damage
[2]; 50 mg/kg per day, 4 wk, significant
  Percentage of total damage in GC: decreases
[2]; 50 mg/kg per day, AGA
  Change in % damaged, total damaged DIA (%): −10* %
  Change in % damaged, total damaged gastrocnemius (%): 5%
[2]; 50 mg/kg per day, UNIBA
  Change in % damaged, total damaged DIA (%): −19%
[2]; 50 mg/kg, UNIBA
  CNFs in DIA: 53.3 ± 2.5%
[2]; either dose, 4 wk
  Number of CNF vs normal fibers in DIA or GC: No marked differences
[3]; 50 mg/kg per day, 4 wk
  BNIP3 gene expression level vs mdx vehicle: trend toward an increase
  Gene expression of RyR1 compared with WT mice: significant increase
[3]; 10 or 50 mg/kg per day, 4 wk
  Expression of RyR1, FKB1α, UTRN, MIOG, FSTN, TGF-β, or CYBB vs mdx vehicle: No significant changes
[3]; any dose, 12 wk
  Expression level of RyR1, calstabin, or BNIP3: No significant changes
[4]
  Calpain activity in DIA: trend toward a reduction
[5]; 50 mg/kg per day, all durations of depolarizing pulses
  Mechanical threshold: potential for fiber contraction, rheobase voltage: significant shift in the potential for fiber contraction toward WT values
[5]; printed 50 mg/kg per day
  Mechanical threshold: rheobase voltage: slight but nonsignificant effect
[6]; 10 mg/kg per day, 4 wk
  Heart mass normalized to body weight vs mdx vehicle: lower normalized mean value
[6]; 10 mg/kg per day, 12 wk, UNIBA
  Quadriceps mass, absolute and normalized: significant increase
[6]; 50 mg/kg per day, 12 wk, UNIBA, n = 8
  Liver mass normalized to body weight: 56.39 ± 2.61 g/g × 1000
[6]; 4 wk
  Mass of various skeletal muscles: no drug effect
[6]; 10 or 50 mg/kg per day, 4 wk, phase 1
  Body weight vs mdx vehicle: no changes in body weight
[6]; 12 wk, UNIBA and AGA, any time point
  Body weight vs mdx vehicle: no changes in body weight
[7]; 50 mg/kg per day
  Normalized hindlimb grip strength: statistically significant ameliorative effect
[7]; treatment groups
  Absolute hindlimb grip strength vs mdx vehicle: no differences
[8]
  Calstabin binding to PKA-phosphorylated RyR channels: effectively re-establish calstabin binding
[9]; 10 mg/kg, 12 wk treatment
  Skeletal muscle (GC) concentration (mean): 0.552 µg/g
  Plasma concentration (mean): 6125 ng/mL
[9]; 50 mg/kg, 12 wk treatment
  Skeletal muscle (GC) concentration (mean): 1.716 µg/g
  Plasma concentration (mean): 18775 ng/mL
[9]; gastrocnemius (GC) skeletal muscle, 10 mg/kg, Skeletal muscle (GC) concentration (mean), 4 wk treatment
  concentration at 2 h: 151 ng/g
[9]; gastrocnemius (GC) skeletal muscle, 10 mg/kg, Skeletal muscle (GC) concentration (mean), 12 wk treatment
  concentration at 2 h: 123 ng/g
[9]; gastrocnemius (GC) skeletal muscle, 50 mg/kg, Skeletal muscle (GC) concentration (mean), 4 wk treatment
  concentration at 2 h: 512 ng/g
[9]; gastrocnemius (GC) skeletal muscle, 50 mg/kg, Skeletal muscle (GC) concentration (mean), 12 wk treatment
  concentration at 2 h: 1160 ng/g
[9]; plasma, 10 mg/kg, Plasma concentration (mean), 10 mg/kg, 4 wk treatment, about 2 h after drinking water withdrawn
  concentration at 2 h: 881 ng/mL
[9]; plasma, 50 mg/kg, Plasma concentration (mean), 50 mg/kg, 4 wk treatment, about 2 h after drinking water withdrawn
  concentration at 2 h: 3020 ng/mL
[10]
  Oral bioavailability: good oral bioavailability
[11]; 10 mg/kg per day, 12 wk, UNIBA, vs mdx vehicle
  % change DIA twitch force: +2%
[11]; 50 mg/kg per day, 4 wk
  DIA specific tetanic force vs mdx vehicle: significantly higher
[11]; 50 mg/kg per day, 4 wk, 120 and 140 Hz
  DIA force–frequency relationship vs mdx vehicle: significantly higher values
[11]; any dose level, 4 wk
  DIA fatigue and recovery from fatigue: no effect
[12]; 10 mg/kg per day, 12 wk, AGA
  % change EDL twitch force: −2%
[12]; 10 mg/kg per day, 12 wk, UNIBA
  % change EDL twitch force: −1%
[12]; 50 mg/kg per day, 12 wk, AGA
  % change EDL twitch force: +6%
[12]; 50 mg/kg per day, 12 wk, UNIBA
  EDL stiffness: slight but not significant amelioration
[12]; 12 wk, data not shown
  EDL fatigue-related decline in force and recovery from fatigue vs mdx vehicle: no differences
  EDL muscle-contraction kinetics (time to peak, half relaxation time): no effect
[12]; both doses, 4 wk
  EDL muscle force (twitch and specific tetanic): no effect
[12]; either dose, 12 wk, UNIBA
  Force decrease in EDL muscle from eccentric contraction: No protective effect
[13]; 12 wk, UNIBA and AGA
  CK level: no significant changes
[13]; either dosage, 4 wk
  Serum level of CK vs mdx vehicle: No significant change
[14]; 10 mg/kg per day, 12 wk, AGA
  Normalized forelimb grip strength vs mdx vehicle: no statistically significant effect
[14]; 10 mg/kg, week 12, UNIBA
  Recovery score, normalized forelimb force: 35%
[14]; 10 mg/kg, week 12, UNIBA, vehicle 4.06 ± 0.20
  Normalized forelimb force: 5 ± 0.23 KGF/kg
[14]; 10 mg/kg/d, 12 wk, AGA
  Percentage change in normalized forelimb grip strength: +3%
[14]; 50 mg/kg per day, 12 wk, AGA, vehicle 3.62 ± 0.14
  Normalized forelimb grip strength: 3.99 ± 0.15 KGF/kg
[14]; 50 mg/kg per day, W4, phase 1 UNIBA
  Recovery score, absolute forelimb strength: 70%
[14]; 50 mg/kg, week 12, UNIBA
  Recovery score, normalized forelimb force: 12%
[14]; 50 mg/kg/d, 12 wk, AGA
  Percentage change in normalized forelimb grip strength: +10** %
[14]; 50 mg/kg/d, 12 wk, UNIBA
  Percentage change in normalized forelimb grip strength: +8%

## COc1ccc2c(c1)CN(C)CCS2 [S107]
[15]
  Muscle function in young mdx mice: improved muscle function
